Each structure is given as a SMILES string.

A short description of assay [1]: Compound was tested for the induction of HaCaT keratinocyte differentiation at 1 uM expressed as the amount of cross-linked protein in cornified envelope assay. It counts as functional, Homo sapiens. A digest of the protocol: (§1)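 Terminal differentiation of HaCaT keratinocytes measured as insoluble cross-linked protein envelopes, using a modified method; protein in envelope preparations quantified by Bradford. Value is the difference in cross-linked protein per mg protein between treated and vehicle-control cells; means ± SEM of three independent experiments; significance vs vehicle p < 0.05.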

Assay [2] is described as follows: Compound was tested for the induction of HaCaT keratinocyte differentiation at 10 uM expressed as the amount of cross-linked protein in cornified envelope assay. Type of assay: functional, Homo sapiens. A digest of the protocol:
as §1

Assay [3] in a line: Compound was tested for the induction of HaCaT keratinocyte differentiation at 5 uM expressed as the amount of cross-linked protein in cornified envelope assay. It counts as functional, Homo sapiens. A digest of the protocol: as §1
The nature of assay [4]: Deoxyribose degradation measured as hydroxyl radical generation in HaCaT cell at 75 uM expressed as malondialdehyde released. Type of assay: functional, Homo sapiens.
Assay [5] is described as follows: Activity of LDH release in HaCaT cells after treatment with 2 uM concentration of the compound. It counts as functional, Homo sapiens. The gist of the method:
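LDH activity (mU) released into the HaCaT culture medium after compound treatment, taken as a marker of plasma membrane integrity and cytotoxicity; compared against vehicle controls; N=3.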

Assay [6] is described as follows: Antiproliferative activity against growth of HaCaT cell was determined. Type of assay: functional, cell-based. Particulars: Homo sapiens.

Broadly, the IC50 is the concentration that inhibits the measured activity by half. Higher therefore signals weaker potency in that assay. `O=C1c2c(O)cccc2C(C(=O)c2ccco2)c2cccc(O)c21`: the “Amount of cross-linked protein” value in assay [1] is listed as 0.5 (ug of cross-linked protein) (mg of protein)-1; in assay [2], 5.8 (ug of cross-linked protein) (mg of protein)-1; in assay [3] it was 3.5 (ug of cross-linked protein) (mg of protein)-1. The DD in assay [4] was 0.41 uM mM-1. Moreover, the LDH release in assay [5] worked out at 242 mU. Further, in assay [6], inhibition was half-maximal at 1200 nM (IC50).
As for `O=C1c2c(O)cccc2C(C(=O)c2ccccc2)c2cccc(O)c21`, the DD in assay [4] was 2.31 uM mM-1. In addition, the half-inhibitory concentration (IC50) in assay [6] is over 5000 nM.
With `O=C1c2c(O)cccc2C(C(=O)c2ccsc2)c2cccc(O)c21`, the “Amount of cross-linked protein” value in assay [1] is on record as -0.6 (ug of cross-linked protein) (mg of protein)-1; in assay [2], 3.4 (ug of cross-linked protein) (mg of protein)-1; in assay [3] it was 0.6 (ug of cross-linked protein) (mg of protein)-1. In assay [4], the DD is listed as 0.82 uM mM-1. The compound further yielded an IC50 in assay [6] of over 5000 nM.
As for `O=C1c2c(O)cccc2C(C(=O)/C=C/c2cccs2)c2cccc(O)c21`, the “Amount of cross-linked protein” value in assay [1] is recorded as 2 (ug of cross-linked protein) (mg of protein)-1; in assay [2], 5.6 (ug of cross-linked protein) (mg of protein)-1; in assay [3], 5 (ug of cross-linked protein) (mg of protein)-1. Also, the DD in assay [4] is 1.13 uM mM-1. Further, in assay [5], the LDH release was 166 mU. This compound also showed a half-maximal inhibitory concentration (IC50) in assay [6] of 4200 nM.
`O=C1c2c(O)cccc2C(C(=O)c2cc3ccccc3[nH]2)c2cccc(O)c21`: the “Amount of cross-linked protein” value in assay [1] is 2 (ug of cross-linked protein) (mg of protein)-1; in assay [2], 5.7 (ug of cross-linked protein) (mg of protein)-1; in assay [3], 4.8 (ug of cross-linked protein) (mg of protein)-1. Moreover, the DD in assay [4] is 0.17 uM mM-1. In assay [5], the LDH release amounted to 167 mU. In addition, in assay [6], the IC50 was determined as 700 nM.
With `O=C1c2c(O)cccc2Cc2cccc(O)c21` [ANTHRALIN], the “Amount of cross-linked protein” value is 3.7 (ug of cross-linked protein) (mg of protein)-1 in assay [1], 5.8 (ug of cross-linked protein) (mg of protein)-1 in assay [2] and 4.9 (ug of cross-linked protein) (mg of protein)-1 in assay [3]. Also, the DD in assay [4] is 2.89 uM mM-1. Moreover, the LDH release in assay [5] is 294 mU. Further, the IC50 in assay [6] amounted to 700 nM.
Regarding `O=C1c2c(O)cccc2C(C(=O)c2ccc[nH]2)c2cccc(O)c21`, the “Amount of cross-linked protein” value was 2.3 (ug of cross-linked protein) (mg of protein)-1 in assay [1], 6.5 (ug of cross-linked protein) (mg of protein)-1 in assay [2] and 5.7 (ug of cross-linked protein) (mg of protein)-1 in assay [3]. In assay [4], the DD is on record as 1.77 uM mM-1. In addition, the LDH release in assay [5] turned out to be 202 MU. The compound further displayed a half-inhibitory concentration (IC50) in assay [6] of 600 nM.
On to `O=C1c2cccc(O)c2C(=O)c2c(O)cccc21` [DANTHRON], for which the results for the “Amount of cross-linked protein” value in assay [1], in assay [2] and in assay [3] were 0.6 (ug of cross-linked protein) (mg of protein)-1, 0 (ug of cross-linked protein) (mg of protein)-1 and -0.1 (ug of cross-linked protein) (mg of protein)-1, respectively.
`O=C1c2c(O)cccc2C(C(=O)/C=C/c2ccco2)c2cccc(O)c21`: the “Amount of cross-linked protein” value is on record as -0.2 (ug of cross-linked protein) (mg of protein)-1 in assay [1], 1.9 (ug of cross-linked protein) (mg of protein)-1 in assay [2] and 0.6 (ug of cross-linked protein) (mg of protein)-1 in assay [3]. Further, in assay [4], the DD is on record as 1.69 uM mM-1. For the same compound, the LDH release in assay [5] was found to be 147 mU. This compound yielded an IC50 in assay [6] of 1500 nM.
In the case of `O=C1c2c(O)cccc2C(C(=O)c2cccs2)c2cccc(O)c21`, the results for the “Amount of cross-linked protein” value in assay [1], in assay [2] and in assay [3] were -0.9 (ug of cross-linked protein) (mg of protein)-1, 3.7 (ug of cross-linked protein) (mg of protein)-1 and 0.7 (ug of cross-linked protein) (mg of protein)-1, respectively. The DD in assay [4] is 0.65 uM mM-1. In addition, the concentration for half-maximal inhibition (IC50) in assay [6] was over 5000 nM.

The values above are taken from ChEMBL document CHEMBL1134728, “Heterocyclic substituted anthralin derivatives as inhibitors of keratinocyte growth and inducers of differentiation” (Bioorg Med Chem Lett, 2001).
